Assay results from different studies.
Compare with care: the assays were run in different laboratories.
Target: Serine/threonine-protein kinase WNK1 (WNK1, Homo sapiens, UniProt Q9H4A3)

`NS(=O)(=O)c1cc(NC(=O)C2(c3ccccc3Cl)CC2)ccc1Oc1cccc(Cl)c1` has a remaining binding of 88% (cell-free assay, competition with immobilised ligand; 1 µM).
For `CCN1CCN(Cc2ccc(C(=O)Nc3ccc(C)c(Oc4ccc5c(c4)CC(=O)N5)c3)cc2C(F)(F)F)CC1`, the remaining binding was 100% (binding, competition with immobilised ligand; 1 µM).
With `CS(=O)(=O)N1CCCC(NC(=O)[C@H](CCC2CCCCC2)NC(=O)c2ccc(CNC(=O)c3cnc4ccccn34)cc2)C1` (stereo partly drawn) the remaining binding was 99% (cell-free assay, competition with immobilised ligand; 0.1 µM).
The remaining binding of `CN(CCCC(F)(F)F)c1nccc(-c2cnn3ncccc23)n1` is reported as 100% (binding; 1 µM).
`NS(=O)(=O)c1cc(NC(=O)Cc2ccccc2)ccc1Oc1cccc(Cl)c1` has a remaining binding of 89% (cell-free assay, competition with immobilised ligand; 1 µM).
The remaining binding of `COc1ccnn2ncc(-c3ccnc(N(C)C)n3)c12` is reported as 100% (binding; 1 µM).
`O=C(NCC1CCOCC1)c1n[nH]cc1NC(=O)c1c(F)cccc1F` gave a remaining binding of 100% (binding, competition with immobilised ligand; 1 µM).
`c1cnn2ncc(-c3ccnc(N4CCC45COC5)n3)c2c1` gave a remaining binding of 100% (binding; 1 µM).
`Cc1nc(N2CC[C@@H](O)C2)ncc1-c1cc(C(F)(F)F)cc2[nH]ncc12` has a remaining binding of 71% (binding, competition with immobilised ligand; 1 µM).
With `Cc1cnn2ncc(-c3ccnc(N(C)C)n3)c2c1` the remaining binding was 94% (binding; 1 µM).
`Cc1nccc(COC(=O)N2C[C@@H]3[C@@H](CNC(=O)c4ccc5[nH]nnc5c4)[C@@H]3C2)n1` gave a remaining binding of 86% (cell-free assay, competition with immobilised ligand; 1 µM).
For `CC1CCCN1c1nccc(-c2cnn3ncccc23)n1` (stereo not drawn), the remaining binding was 98% (binding; 1 µM).
With `CC(C)CC(=O)N1CCc2nc(-c3ccc(Br)cc3)nc(N(C)Cc3ccccc3)c2C1` the remaining binding was 100% (cell-free assay, competition with immobilised ligand; 0.1 µM).
`O=C(c1ccc(Nc2nccc(-c3cc4ccccc4s3)n2)cc1)N1CCC(N2CCCC2)CC1` gave a remaining binding of 88% (binding, competition with immobilised ligand; 1 µM).
With `COc1cnc(Nc2cccc(S(N)(=O)=O)c2)nc1N1CCN(c2ccccc2)CC1` the remaining binding was 88% (binding, competition with immobilised ligand; 1 µM).
For `F[C@@H]1CCN(c2nccc(-c3cnn4ncccc34)n2)C1`, the remaining binding was 100% (binding; 1 µM).
For `FC(F)(F)Oc1cccc(-c2cnc3ccc(-c4ccncc4)nn23)c1`, the remaining binding was 79% (binding, competition with immobilised ligand; 5 µM).
The remaining binding of `O=C(NCCCN1CCOCC1)c1ccc(Nc2ncc(Cl)c(-c3ccc(Cl)s3)n2)cc1` is reported as 89% (binding, competition with immobilised ligand; 1 µM).
